Measured values: ChEMBL document CHEMBL4665779, “Novel 2-Substituted 3-Hydroxy-1,6-dimethylpyridin-4(1H)-ones as Dual-Acting Biofilm Inhibitors of Pseudomonas aeruginosa” (J Med Chem, 2020)
The source made the active and inactive calls. The calls are words filed in the database; no cut-off is given here.

What was measured:
L02 = assay: Cytotoxicity against human L02 cells assessed as reduction in cell viability up to 50 uM after 16 hrs by MTT assay; assay type: cell-based; details: l02, 16 h
In short: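 Vero or LO2 cells were seeded at 5000–15000 cells/well for 16 h, PBS-washed, then exposed to compound in DMEM at 37 °C and 5% CO2 for 16 h. MTT (20 μL of 5 mg/mL) was added for 3 h, and formazan was dissolved in DMSO and read at 570 nm. Triplicate; mean ± SD.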

Pseudomonas aeruginosa [1] = assay: Inhibition of biofilm formation in multidrug resistant Pseudomonas aeruginosa FB at 10 uM relative to control; assay type: functional
[2] = system: Pseudomonas aeruginosa PAO1; assay: Induction of iron chelation in Pseudomonas aeruginosa PAO1 assessed as increase in intracellular pyochelin level at 1.25 to 20 uM in presence of 10 uM FeCl3 by fluorescence microplate reader assay; assay type: cell-based; details: dose microM 1.25-20
Pseudomonas aeruginosa [3] = assay: Inhibition of swimming motility of Pseudomonas aeruginosa PAO1 measured after 16 hrs; assay type: functional, organism-based; details: dose microM 1.25-20, time 16.0 hrs
In short: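 Compound (0–20 μM) was included in LB plates with 0.3% agar, 0.5% casamino acids and 0.5% glucose. Plates were dried 1 h, then 1 μL PAO1 (OD600 1) was placed at the plate bottom. Incubation was 16 h at 37 °C; three independent experiments.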

Pseudomonas aeruginosa [4] = assay: Inhibition of swarming motility of Pseudomonas aeruginosa PAO1 measured after 16 hrs; assay type: functional, organism-based; details: dose microM 1.25-20, time 16.0 hrs
In short: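 LB plates with 0.5% agar, 0.5% casamino acids and 0.5% glucose contained compound at 0–20 μM. Plates were dried 1 h, then 1 μL PAO1 (OD600 1) was spotted on the centre. Incubation was 16 h at 37 °C; three independent experiments.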

Pseudomonas aeruginosa [5] = assay: Antibacterial activity against Pseudomonas aeruginosa infected in human L02 assessed as cell survival at 20 uM pretreated for 24 hrs followed by cell addition and measured 4 hrs post-infection by MTT assay (reference value: 40.7%); assay type: functional; details: time 28 hrs
[6] = system: Pseudomonas aeruginosa PAO1; assay: Induction of iron chelation in Pseudomonas aeruginosa PAO1 assessed as increase in iron deficiency by measuring change in total ferric ion concentration at 20 uM by inductively coupled plasma mass spectrometry (reference value: 1.91 +/- 0.8 uM)
Pseudomonas aeruginosa [7] = assay: Antibiofilm activity against Pseudomonas aeruginosa PAO1 assessed as reduction in biofilm mass at 1.25 uM after 24 hrs by microtiter plate assay relative to control; assay type: functional; design: scale not given: the % may be the effect or the level left
In short: (§1)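 PAO1 (OD600 0.05) was cultured in ABTGC medium at 37 °C for 24 h with compound (1.25–20 μM for the dose series). Wells were PBS-washed three times, methanol-fixed for 30 min, air-dried, and stained with 0.1% crystal violet for 30 min. Stain was solubilized in 33% acetic acid and read at 570 nm. Compound stocks were […]. Run in triplicate.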

Pseudomonas aeruginosa [8] = assay: Inhibition of biofilm formation in multidrug resistant Pseudomonas aeruginosa 1167 at 5 uM relative to control; assay type: functional
[9] = system: Pseudomonas aeruginosa PAO1; assay: Induction of iron chelation in Pseudomonas aeruginosa PAO1 assessed as increase in intracellular pyochelin level at 1.25 to 20 uM in presence of 50 uM FeCl3 by fluorescence microplate reader assay; assay type: cell-based; details: dose microM 1.25-20
In short: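 PAO1 overnight LB culture was diluted in ABTGC medium to OD600 0.02 ([…]), with compound at 0–20 μM, in medium containing 10 or 50 μM FeCl3. Plates were kept at 37 °C in a plate reader recording OD600, pyoverdine fluorescence (ex 400/em 447 nm) and pyochelin fluorescence (ex 350/em 430 nm). Triplicate.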

[10] = Metal chelating activity assessed as negative logarithm of total free ferric ion concentration in a solution under biological conditions
In short: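 Fluorescence competition with CP645 (6 μM), quenched by Fe-NTA (2 μM) for 30 min before compound (60 μM) was added in Chelex-treated MOPS. Fluorescence was read after 48 h, with DFP as reference. pFe(III) was calculated from relative fluorescence as % = 11.743 pFe(III) − 169. Mean of three determinations.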

[11] = system: Pseudomonas aeruginosa PAO1; assay: Induction of iron chelation in Pseudomonas aeruginosa PAO1 assessed as increase in iron deficiency by measuring change in total ferric ion concentration at 10 uM by inductively coupled plasma mass spectrometry (reference value: 1.91 +/- 0.8 uM)
In short: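 PAO1 (OD600 0.05) was diluted 1:100 into ABTGC medium and grown 24 h at 37 °C with shaking, with compound; DFP at 20 μM was the reference. Pellets were washed twice in HEPES and lysed with lysozyme in 50 mM HEPES plus sonication for 30 min. Lysates were digested with 1 M nitric acid, centrifuged, and analysed by ICP-MS. Mean ± SD, triplicate.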

Pseudomonas aeruginosa [12] = assay: Inhibition of biofilm formation in multidrug resistant Pseudomonas aeruginosa FB at 2.5 uM relative to control; assay type: functional
Pseudomonas aeruginosa [13] = assay: Antibiofilm activity against Pseudomonas aeruginosa PAO1 assessed as reduction in biofilm mass after 24 hrs by microtiter plate assay; assay type: functional, organism-based; details: dose microM 1.25-20, time 24.0 hrs; in short: as §1
Pseudomonas aeruginosa [14] = assay: Inhibition of biofilm formation in multidrug resistant Pseudomonas aeruginosa 1167 at 20 uM relative to control; assay type: functional
Pseudomonas aeruginosa [15] = assay: Inhibition of biofilm formation in multidrug resistant Pseudomonas aeruginosa 1167 at 2.5 uM relative to control; assay type: functional

CCCCCCC(=O)NCc1c(O)c(=O)cc(C)n1C
Activity (L02): Non-Toxic | inhibition at 10 µM (Pseudomonas aeruginosa [1]): 18.4% | Activity [2]: Active | inhibition (Pseudomonas aeruginosa [3]): Dose-dependent effect | inhibition (Pseudomonas aeruginosa [4]): Dose-dependent effect | survival at 20 µM (Pseudomonas aeruginosa [5]): 89.9% | Activity [6]: 0.88 µM | Activity (Pseudomonas aeruginosa [7]): >25% | inhibition at 5 µM (Pseudomonas aeruginosa [8]): 43.7% | Activity [9]: inactive | pFe3+ [10]: 20.6 | Activity [11]: 0.97 µM | inhibition at 2.5 µM (Pseudomonas aeruginosa [12]): -8.67% | Activity (Pseudomonas aeruginosa [13]): Dose-dependent effect | inhibition at 20 µM (Pseudomonas aeruginosa [14]): 51.4% | inhibition at 2.5 µM (Pseudomonas aeruginosa [15]): 34.6%
